Reference: ChEMBL document CHEMBL4020842, “Discovery of N1-(4-((7-Cyclopentyl-6-(dimethylcarbamoyl)-7 H-pyrrolo[2,3- d]pyrimidin-2-yl)amino)phenyl)- N8-hydroxyoctanediamide as a Novel Inhibitor Targeting Cyclin-dependent Kinase 4/9 (CDK4/9) and Histone Deacetlyase1 (HDAC1) against Malignant Cancer” (J Med Chem, 2018)
Activity calls are given as the source filed them. No cut-off for these calls is given here.

Key:
[1] = test system: HepG2; test: Induction of apoptosis in human HepG2 cells assessed as live cells at 10 uM after 48 hrs by annexin V-FITC/propidium iodide staining based flow cytometry (reference value: 96.7%); type: functional
[2] = test system: NCI-H460; test: Induction of apoptosis in human NCI-H460 cells assessed as early apoptotic cells at 5 uM after 48 hrs by annexin V-FITC/propidium iodide staining based flow cytometry (reference value: 0.11%); type: functional
[3] = test system: NCI-H460; test: Induction of apoptosis in human NCI-H460 cells assessed as necrotic cells at 1 uM after 48 hrs by annexin V-FITC/propidium iodide staining based flow cytometry (reference value: 1.34%); type: functional
[4] = test system: NCI-H460; test: Induction of apoptosis in human NCI-H460 cells assessed as necrotic cells at 10 uM after 48 hrs by annexin V-FITC/propidium iodide staining based flow cytometry (reference value: 1.34%); type: functional
[5] = test system: NCI-H460; test: Induction of apoptosis in human NCI-H460 cells assessed as live cells at 10 uM after 48 hrs by annexin V-FITC/propidium iodide staining based flow cytometry (reference value: 97.3%); type: functional
[6] = test system: T47D; test: Induction of apoptosis in human T47D cells assessed as late apoptotic cells at 5 uM after 48 hrs by annexin V-FITC/propidium iodide staining based flow cytometry (reference value: 6.16%); type: functional
[7] = test system: T47D; test: Induction of apoptosis in human T47D cells assessed as late apoptotic cells at 1 uM after 48 hrs by annexin V-FITC/propidium iodide staining based flow cytometry (reference value: 6.16%); type: functional
[8] = test system: MDA-MB-231; test: Induction of apoptosis in human MDA-MB-231 cells assessed as necrotic cells at 5 uM after 48 hrs by annexin V-FITC/propidium iodide staining based flow cytometry (reference value: […]); type: functional
[9] = test system: MDA-MB-231; test: Induction of apoptosis in human MDA-MB-231 cells assessed as necrotic cells at 1 uM after 48 hrs by annexin V-FITC/propidium iodide staining based flow cytometry (reference value: […]); type: functional
[10] = test system: MDA-MB-231; test: Induction of apoptosis in human MDA-MB-231 cells assessed as necrotic cells at 10 uM after 48 hrs by annexin V-FITC/propidium iodide staining based flow cytometry (reference value: […]); type: functional
[11] = target: CDK9/cyclin T1 (Homo sapiens) (UniProt O60563+P50750); test: Inhibition of recombinant human full length C-terminal 6His-tagged CDK9/Cyclin-T1 co-expressed in baculovirus infected sf21 cells at 1 uM using PDKtide substrate in presence of [gamma33P]ATP after 10 mins by scintillation counting method relative to control
[12] = target: CDK6/cyclin D3 (Homo sapiens) (UniProt P30281+Q00534); test: Inhibition of recombinant human full length N-terminal 6His-tagged CDK6/N-terminal GST-tagged Cyclin-D3 co-expressed in sf21 cells at 1 uM using histone H1 substrate in presence of [gamma33P]ATP after 10 mins by scintillation counting method relative to control
[13] = target: Cyclin-dependent kinase 5/CDK5 activator 1 (Homo sapiens) (UniProt Q00535+Q15078); test: Inhibition of recombinant human full length N-terminal 6His-tagged CDK5/N-terminal GST-tagged p25 co-expressed in baculovirus infected sf21 cells at 1 uM using histone H1 substrate in presence of [gamma33P]ATP after 10 mins by scintillation counting method relative to control
[14] = target: Serine/threonine-protein kinase TAO2 (Homo sapiens, UniProt Q9UL54); test: Inhibition of recombinant human N-terminal His6-tagged TAO2 expressed in sf21 cells
[15] = target: Aurora kinase A (Homo sapiens, UniProt O14965); test: Inhibition of recombinant human full length C-terminal 6His-tagged Aurora-A expressed in baculovirus infected sf21 cells using kemptide substrate in presence of [gamma33P]ATP after 10 mins by scintillation counting method
[16] = test system: NCI-H460; test: Cytotoxicity against human NCI-H460 cells assessed as reduction in cell viability after 72 hrs by CCK8 assay; type: functional, cell-based; conditions: NCI-H460, 72 h
[17] = target: T1, Histone deacetylase 1 (Homo sapiens, UniProt Q13547); test: Inhibition of HDAC1 (unknown origin)
[18] = target: T1, Histone deacetylase 1; test: Potency index, ratio of vorinostat IC50 to compound IC50 for HDAC1 (unknown origin)
[19] = test system: HepG2; test: Induction of apoptosis in human HepG2 cells assessed as necrotic cells at 10 uM after 48 hrs by annexin V-FITC/propidium iodide staining based flow cytometry (reference value: 2.32%); type: functional
[20] = test system: HepG2; test: Induction of apoptosis in human HepG2 cells assessed as necrotic cells at 5 uM after 48 hrs by annexin V-FITC/propidium iodide staining based flow cytometry (reference value: 2.32%); type: functional
[21] = test system: Hep 3B2; test: Induction of apoptosis in human Hep3B cells assessed as late apoptotic cells at 1 uM after 48 hrs by annexin V-FITC/propidium iodide staining based flow cytometry (reference value: 5.25%); type: functional
[22] = test system: Hep 3B2; test: Induction of apoptosis in human Hep3B cells assessed as early apoptotic cells at 5 uM after 48 hrs by annexin V-FITC/propidium iodide staining based flow cytometry (reference value: 1.91%); type: functional
[23] = test system: Hep 3B2; test: Induction of apoptosis in human Hep3B cells assessed as late apoptotic cells at 5 uM after 48 hrs by annexin V-FITC/propidium iodide staining based flow cytometry (reference value: 5.25%); type: functional
[24] = test system: Hep 3B2; test: Induction of apoptosis in human Hep3B cells after 48 hrs by annexin V-FITC/propidium iodide staining based flow cytometry; type: functional, cell-based
[25] = target: T1, Histone deacetylase 1; test: Inhibition of HDAC1 in human MDA-MB-231 cells assessed as increase in acetylated-histone H3 level at 1 to 5 uM after 48 hrs by Western blot method; type: cell-based
[26] = test system: MDA-MB-231; test: Induction of apoptosis in human MDA-MB-231 cells assessed as reduction in Bcl2 protein expression after 48 hrs by Western blot method; type: functional, cell-based
Procedure, shortened: (§1)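 Cells were treated with or without test agent, alongside a control, for 48h. They were then lysed and analysed by Western blot for Bcl-2 protein and cleaved caspase 3.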

[27] = test system: T47D; test: Induction of apoptosis in human T47D cells assessed as caspase-3 cleavage after 48 hrs by Western blot method; type: functional, cell-based; procedure, shortened: as §1
[28] = target: T1, Histone deacetylase 1; test: Inhibition of HDAC1 in human MDA-MB-231 cells assessed as increase in p53 phosphorylation at Ser15 residue at 1 to 5 uM after 48 hrs by Western blot method; type: cell-based
[29] = target: T1, Histone deacetylase 1; test: Inhibition of HDAC1 in human HepG2 cells assessed as increase in p53 phosphorylation at Ser15 residue at 1 to 5 uM after 48 hrs by Western blot method; type: cell-based
[30] = MRT (0 to infinity) in Sprague-Dawley rat at 20 mg/kg, iv administered as single dose by HPLC analysis; type: ADME, organism-based; conditions: in vivo
[31] = MRT (0 to infinity) in Sprague-Dawley rat at 20 mg/kg, ip administered as single dose by HPLC analysis; type: ADME, organism-based; conditions: in vivo
[32] = Half life in Sprague-Dawley rat at 20 mg/kg, ip administered as single dose by HPLC analysis; type: ADME, organism-based; conditions: in vivo
[33] = test system: 4T1; test: Antitumor activity against mouse Fluc-labeled 4T1 cells implanted in Balb/c mouse assessed as tumor growth inhibition at 130 mg/kg, po administered daily via gavage for 18 days by bioluminescence assay relative to control; type: functional; conditions: 4T1, po, 432 h, read-out: TGI

T1 sequence (Q13547 whole entry): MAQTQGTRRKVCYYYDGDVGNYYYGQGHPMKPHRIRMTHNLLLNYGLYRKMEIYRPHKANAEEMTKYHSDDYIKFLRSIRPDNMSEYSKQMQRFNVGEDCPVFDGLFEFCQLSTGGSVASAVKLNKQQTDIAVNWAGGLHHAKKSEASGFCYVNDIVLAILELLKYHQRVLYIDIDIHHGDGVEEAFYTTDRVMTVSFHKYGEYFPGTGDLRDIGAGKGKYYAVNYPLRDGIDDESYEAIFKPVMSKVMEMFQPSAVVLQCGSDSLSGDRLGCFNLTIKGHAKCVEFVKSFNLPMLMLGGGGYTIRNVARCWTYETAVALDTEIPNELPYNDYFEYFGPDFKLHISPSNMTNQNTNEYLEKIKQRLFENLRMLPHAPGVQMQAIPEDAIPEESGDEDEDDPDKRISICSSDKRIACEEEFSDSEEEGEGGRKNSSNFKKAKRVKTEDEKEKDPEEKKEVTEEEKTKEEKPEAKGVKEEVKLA
Chain of Cyclin-dependent kinase 5/CDK5 activator 1 (Homo sapiens) (Q00535 whole entry): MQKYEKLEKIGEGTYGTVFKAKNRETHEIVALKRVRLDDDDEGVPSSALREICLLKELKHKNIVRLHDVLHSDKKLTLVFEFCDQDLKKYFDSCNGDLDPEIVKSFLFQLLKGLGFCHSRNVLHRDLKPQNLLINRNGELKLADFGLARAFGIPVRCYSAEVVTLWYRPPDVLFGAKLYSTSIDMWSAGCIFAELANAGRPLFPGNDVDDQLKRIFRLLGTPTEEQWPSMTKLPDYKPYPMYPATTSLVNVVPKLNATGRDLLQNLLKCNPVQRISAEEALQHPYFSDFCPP
Chain of Cyclin-dependent kinase 5/CDK5 activator 1 (Homo sapiens) (Q15078 99-307 partner limits assumed): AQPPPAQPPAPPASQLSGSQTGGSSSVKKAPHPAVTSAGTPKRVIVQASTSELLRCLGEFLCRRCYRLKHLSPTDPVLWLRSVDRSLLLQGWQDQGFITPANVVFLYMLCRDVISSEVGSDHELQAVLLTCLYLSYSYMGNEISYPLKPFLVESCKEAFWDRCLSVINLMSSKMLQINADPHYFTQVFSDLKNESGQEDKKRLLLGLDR
Chain of Serine/threonine-protein kinase TAO2 (Q9UL54 whole entry): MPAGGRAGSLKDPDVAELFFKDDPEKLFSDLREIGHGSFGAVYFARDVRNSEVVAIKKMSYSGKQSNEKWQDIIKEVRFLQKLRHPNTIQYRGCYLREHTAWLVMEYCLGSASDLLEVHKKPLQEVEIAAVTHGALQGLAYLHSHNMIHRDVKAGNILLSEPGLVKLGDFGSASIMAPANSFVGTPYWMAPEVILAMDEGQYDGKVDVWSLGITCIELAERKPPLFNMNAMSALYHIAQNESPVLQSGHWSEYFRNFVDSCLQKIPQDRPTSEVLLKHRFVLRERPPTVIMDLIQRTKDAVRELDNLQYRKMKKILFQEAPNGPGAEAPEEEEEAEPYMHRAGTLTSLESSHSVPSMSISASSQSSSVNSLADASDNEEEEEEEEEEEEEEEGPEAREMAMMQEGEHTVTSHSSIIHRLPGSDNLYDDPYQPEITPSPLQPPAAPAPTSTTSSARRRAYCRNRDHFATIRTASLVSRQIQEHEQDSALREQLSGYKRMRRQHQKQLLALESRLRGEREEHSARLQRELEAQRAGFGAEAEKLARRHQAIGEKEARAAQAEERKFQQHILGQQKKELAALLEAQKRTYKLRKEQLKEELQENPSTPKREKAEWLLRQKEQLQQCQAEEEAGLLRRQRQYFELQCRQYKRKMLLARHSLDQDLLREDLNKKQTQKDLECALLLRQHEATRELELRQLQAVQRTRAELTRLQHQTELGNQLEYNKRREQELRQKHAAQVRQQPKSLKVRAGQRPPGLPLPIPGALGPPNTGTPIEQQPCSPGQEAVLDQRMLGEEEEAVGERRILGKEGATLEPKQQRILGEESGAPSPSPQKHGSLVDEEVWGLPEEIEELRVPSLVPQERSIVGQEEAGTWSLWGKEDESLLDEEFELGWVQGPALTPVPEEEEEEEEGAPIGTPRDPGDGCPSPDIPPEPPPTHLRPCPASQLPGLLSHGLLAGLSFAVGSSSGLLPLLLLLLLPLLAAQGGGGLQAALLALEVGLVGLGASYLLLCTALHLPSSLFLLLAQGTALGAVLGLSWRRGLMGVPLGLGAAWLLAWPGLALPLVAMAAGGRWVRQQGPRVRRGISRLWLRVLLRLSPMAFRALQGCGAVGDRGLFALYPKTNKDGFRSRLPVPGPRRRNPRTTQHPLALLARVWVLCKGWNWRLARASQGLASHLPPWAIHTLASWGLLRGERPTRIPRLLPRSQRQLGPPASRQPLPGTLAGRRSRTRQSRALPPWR
Chain of Aurora kinase A (O14965 whole entry): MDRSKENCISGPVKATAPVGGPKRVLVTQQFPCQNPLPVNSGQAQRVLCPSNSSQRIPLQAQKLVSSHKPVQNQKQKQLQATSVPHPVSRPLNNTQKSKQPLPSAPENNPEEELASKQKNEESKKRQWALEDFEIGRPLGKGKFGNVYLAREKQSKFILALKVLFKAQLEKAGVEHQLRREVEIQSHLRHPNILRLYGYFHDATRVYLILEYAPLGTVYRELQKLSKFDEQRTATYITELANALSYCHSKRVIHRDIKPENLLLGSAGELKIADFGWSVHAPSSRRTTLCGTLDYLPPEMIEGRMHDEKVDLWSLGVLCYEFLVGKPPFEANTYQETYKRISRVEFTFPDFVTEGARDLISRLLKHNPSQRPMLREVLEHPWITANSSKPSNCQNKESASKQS

## CN(C)C(=O)c1cc2cnc(Nc3ccc(NC(=O)CCCCCCC(=O)NO)cc3)nc2n1C1CCCC1
[1]
  Activity: 73.3%
[2]
  Activity: 1.82%
[3]
  Activity: 1.25%
[4]
  Activity: 5.58%
[5]
  Activity: 79.6%
[6]
  Activity: 8.44%
[7]
  Activity: 6.48%
[8]
  Activity: 1.36%
[9]
  Activity: 1.65%
[10]
  Activity: 1.21%
[11]
  inhibition: 97%
[12]
  inhibition: 70%
[13]
  inhibition: 78%
[14]
  IC50: 84 nM
[15]
  IC50: 12 nM
[16]
  IC50: 3780 nM
[17]
  IC50: 2.2 nM
[18]
  Ratio IC50: > 10
[19]
  Activity: 5.75%
[20]
  Activity: 6.13%
[21]
  Activity: 7.09%
[22]
  Activity: 6.52%
[23]
  Activity: 10.4%
[24]
  Activity: Dose-dependent effect
[25]
  inhibition: Active
[26]
  Activity: Active
[27]
  Activity: Active
[28]
  inhibition: Active
[29]
  inhibition: Active
[30]
  MRT inf: 14.1 h
[31]
  MRT inf: 13.8 h
[32]
  half-life: 9.65 h
[33]
  inhibition in vivo at 130 mg/kg: 79.3%
